Calls of active or inactive are those of the source. The rule behind the calls is not given here.
Tests used:
[1] = system: MCF7; test: Antiproliferative activity against human MCF7 cells assessed as reduction in cell proliferation in RPMI containing 10% FBS incubated for 5 days by Cell-titer-Glo assay; format: functional, cell-based; settings: MCF7, 120 h
How it was run: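 MCF-7 cells, 640/well in RPMI with 10% FBS and 20 mM HEPES, adhered overnight; 10-point 1:5 dilution series (10–0.000005 µM final) for 5 days. CellTiter-Glo luminescence, cell-free medium background subtracted, percent viability vs untreated cells; n ≥ 3.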

[2] = molecular target: T1, Estrogen receptor (Homo sapiens, UniProt P03372); test: Induction of ERalpha degradation in human MCF7 cells in phenol red free RPMI medium containing 5% charcoal dextran-treated FBS incubated for 4 hrs by SP1 and anti-ER rabbit monocolnal antibody based in-cell Western assay
T1 sequence (P03372 whole entry): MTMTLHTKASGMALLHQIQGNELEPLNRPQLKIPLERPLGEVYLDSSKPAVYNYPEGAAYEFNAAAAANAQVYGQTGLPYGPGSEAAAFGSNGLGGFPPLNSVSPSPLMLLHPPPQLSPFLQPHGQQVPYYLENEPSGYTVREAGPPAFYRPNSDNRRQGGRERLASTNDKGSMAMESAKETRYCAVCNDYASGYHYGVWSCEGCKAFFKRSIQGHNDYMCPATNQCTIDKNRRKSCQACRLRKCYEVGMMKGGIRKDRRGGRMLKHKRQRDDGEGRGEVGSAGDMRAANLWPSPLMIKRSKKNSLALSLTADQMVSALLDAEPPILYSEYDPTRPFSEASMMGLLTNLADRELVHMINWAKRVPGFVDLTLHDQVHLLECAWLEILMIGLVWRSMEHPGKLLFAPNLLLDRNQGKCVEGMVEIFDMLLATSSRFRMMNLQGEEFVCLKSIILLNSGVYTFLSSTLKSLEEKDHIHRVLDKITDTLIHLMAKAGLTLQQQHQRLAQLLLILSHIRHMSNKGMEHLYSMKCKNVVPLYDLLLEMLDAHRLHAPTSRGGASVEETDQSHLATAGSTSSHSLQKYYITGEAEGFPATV

[3] = AUC in mouse at 10 mg/kg, po; format: ADME, organism-based; settings: in vivo
How it was run: (§1)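 Mouse or rat PK: single intravenous dose 3 mg/kg or oral dose 10 mg/kg, vehicle PEG400/PVP/Tween 80/0.5% CMC in water (9:0.5:0.5:90).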

[4] = system: MCF7; test: Antitumor activity against human MCF7 cells xenografted in nu/nu mouse model of tamoxifen-resistant breast cancer xenograft implanted with 17beta-estradiol time release pellets assessed as reduction tumor volume at 120 mg/kg, po qd for 4 weeks; format: functional, organism-based
How it was run: (§2)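 Female nu/nu mice with 0.72 mg 60-day 17β-estradiol pellets bearing MCF-7 tumors, pretreated with oral tamoxifen citrate; at ~150-250 mm3 (mean 200 mm3) randomized, tamoxifen stopped, then dosed daily for 4 weeks; tumor volume (length x width2/2) and body weight twice weekly.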

[5] = system: Rattus norvegicus; test: In-vivo agonist activity at ERalpha in CD-IGS rat assessed as increase in uterine wet weight at 60 mg/kg, po dosed daily for 3 days by gavage and measured 24 hrs after last dose by immature rat uterine wet weight assay; format: functional, organism-based
How it was run: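 Immature CD-IGS rats given compound orally for 3 days without ethynyl estradiol (agonist mode); on day 4, 24 h after dosing, uterus removed and weighed; wet weight normalized to total body weight.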

[6] = system: Rattus norvegicus; test: Reduction in uterine wet weight in ethynyl estradiol-stimulated CD-IGS rat at 60 mg/kg, po dosed daily for 3 days by gavage followed 15 mins later by 0.1 mg/kg, po ethynyl estradiol and measured 24 hrs after last dose by immature rat uterine wet weight assay; format: functional
How it was run: (§3)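 Female immature CD-IGS rats, 21 days old on arrival; oral gavage of vehicle or compound daily for 3 days, ethynyl estradiol 0.1 mg/kg orally 15 min after each dose. Day 4, 24 h post-dose, plasma taken, then uterus removed and weighed. Reduction = 100 x (VehicleEE – Cpd)/(VehicleEE – Vehicle).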

[7] = system: MCF7; test: Antitumor activity against human MCF7 cells xenografted in nu/nu mouse model of tamoxifen-sensitive breast cancer xenograft implanted with 17beta-estradiol time release pellets assessed as reduction tumor volume at 60 mg/kg, po qd for 4 weeks; format: functional, organism-based
[8] = AUC in human MCF7 cells xenografted nu/nu mouse implanted with 17beta-estradiol time release pellets dosed orally once daily for 4 weeks; format: ADME, organism-based; settings: in vivo, po
[9] = AUC (0 to infinity) in rat at 10 mg/kg, po; format: ADME, organism-based; design: dose 10 mg/kg, route oral, time infinity; settings: in vivo
[10] = AUC (0 to infinity) in mouse at 10 mg/kg, po; format: ADME, organism-based; design: dose 10 mg/kg, route oral, time infinity; settings: in vivo
[11] = Cmax in rat at 10 mg/kg, po; format: ADME, organism-based; design: dose 10 mg/kg, route oral; settings: in vivo; how it was run: as §1
[12] = system: Rattus norvegicus; test: Reduction in uterine wet weight in ethynyl estradiol-stimulated CD-IGS rat at 1 mg/kg, po dosed daily for 3 days by gavage followed 15 mins later by 0.1 mg/kg, po ethynyl estradiol and measured 24 hrs after last dose by immature rat uterine wet weight assay; format: functional; how it was run: as §3
[13] = Oral bioavailability in rat at 10 mg/kg; format: ADME, organism-based; settings: in vivo; how it was run: as §1
[14] = Half life in rat at 3 mg/kg, iv; format: ADME, organism-based; settings: in vivo; how it was run: as §1
[15] = Volume of distribution at steady state in rat at 3 mg/kg, iv; format: ADME, organism-based; settings: in vivo, read-out: Vdss; how it was run: as §1
[16] = Half life in mouse at 3 mg/kg, iv; format: ADME, organism-based; settings: in vivo; how it was run: as §1
[17] = Clearance in rat at 3 mg/kg, iv; format: ADME, organism-based; settings: in vivo; how it was run: as §1
[18] = Clearance in mouse at 3 mg/kg, iv; format: ADME, organism-based; settings: in vivo; how it was run: as §1
[19] = Volume of distribution at steady state in mouse at 3 mg/kg, iv; format: ADME, organism-based; settings: in vivo, read-out: Vdss; how it was run: as §1
[20] = Cmax in mouse at 10 mg/kg, po; format: ADME, organism-based; design: dose 10 mg/kg, route oral; settings: in vivo; how it was run: as §1
[21] = Oral bioavailability in mouse at 10 mg/kg; format: ADME, organism-based; settings: in vivo; how it was run: as §1
[22] = system: MCF7; test: Antitumor activity against human MCF7 cells xenografted in nu/nu mouse model of tamoxifen-resistant breast cancer xenograft implanted with 17beta-estradiol time release pellets assessed as reduction tumor volume at 60 mg/kg, po qd for 4 weeks; format: functional, organism-based; how it was run: as §2
[23] = system: MCF7; test: Antitumor activity against human MCF7 cells xenografted in nu/nu mouse model of tamoxifen-sensitive breast cancer xenograft implanted with 17beta-estradiol time release pellets assessed as reduction tumor volume at 6 mg/kg, po qd for 4 weeks; format: functional, organism-based
[24] = Clearance in Sprague-Dawley rat at 1 mg/kg, iv; format: ADME, organism-based; settings: in vivo
[25] = Oral bioavailability in Sprague-Dawley rat at 2 mg/kg; format: ADME, organism-based; settings: in vivo
[26] = molecular target: T1, Estrogen receptor; test: Binding affinity to ERalpha (unknown origin)

IC50 [1] [nM]	AUC [3] [ng·h/mL]	IC50 [2] [nM]	SMILES	further results
			CC/C(=C(\c1ccccc1)c1ccc(OCCN(C)C)cc1)c1ccccc1 [TAMOXIFEN]	Activity [4]: inactive; Activity [5]: Active; inhibition (INH) [6]: 78%; Activity [7]: Active
0.3		0.4	CC1=C(c2cccc(O)c2)C(c2ccc(OCCN3CCCC3)cc2)Oc2ccc(O)cc21 (stereo unspecified)	
0.2	120	0.3	CC1=C(c2ccc(O)cc2)C(c2ccc(OC[C@H](C)N3CC[C@@H](C)C3)cc2)Oc2cc(O)ccc21 (stereo partly specified)	
0.2		0.2	CC1=C(c2cccc(O)c2)C(c2ccc(OCCN3CCCCC3)cc2)Oc2ccc(O)cc21 (stereo unspecified)	
0.3		0.2	CC1=C(c2cccc(O)c2)C(c2ccc(OCCN3CC[C@H](C)C3)cc2)Oc2ccc(O)cc21 (stereo partly specified)	
4.3		1.4	CC1=C(c2cccc(S(C)(=O)=O)c2)C(c2ccc(OC[C@H](C)N3CC[C@@H](C)C3)cc2)Oc2ccc(O)cc21 (stereo partly specified)	
	2000		CC1=C(c2ccc(F)cc2)C(c2ccc(OC[C@H](C)N3CC[C@@H](C)C3)cc2)Oc2ccc(O)cc21 (stereo partly specified)	AUC at 672 h [8]: 36000 ng·h/mL; AUC(0-inf) [9]: 4500 ng·h/mL; AUC(0-inf) [10]: 2000 ng·h/mL; Cmax [11]: 280 ng/mL; inhibition (INH) [12]: 111%; bioavailability [13]: 54%; half-life [14]: 7.4 h; Vd [15]: 12 L/kg; half-life [16]: 5.2 h; clearance [17]: 21 mL/min/kg; clearance [18]: 30 mL/min/kg; Vd [19]: 11 L/kg; Cmax [20]: 170 ng/mL; IC50 ([2]; mcf7): 0.4 nM; bioavailability [21]: 35%; Activity [22]: inactive; Activity [23]: Active
0.2		0.4	CC1=C(c2cccc(O)c2)C(c2ccc(OC[C@H](C)N3CCCC3)cc2)Oc2ccc(O)cc21 (stereo partly specified)	
			Oc1ccc([C@H]2Sc3cc(O)ccc3O[C@H]2c2ccc(OCCN3CCCCC3)cc2)cc1	clearance [24]: 5 mL/min/kg; bioavailability [25]: 31%
0.2		0.2	CC1=C(c2cccc(O)c2)C(c2ccc(OC[C@H](C)N3CCCCCC3)cc2)Oc2ccc(O)cc21 (stereo partly specified)	
0.2		0.2	CC1=C(c2cccc(O)c2)C(c2ccc(OC[C@H](C)N3CC[C@H](C)C3)cc2)Oc2ccc(O)cc21 (stereo partly specified)	
0.1	460	0.1	CC1=C(c2ccc(O)cc2)C(c2ccc(OC[C@H](C)N3CC[C@@H](C)C3)cc2)Oc2ccc(O)cc21 (stereo partly specified)	inhibition (INH) [12]: 113%
0.4	1000	0.4	CC1=C(c2ccccc2)C(c2ccc(OC[C@H](C)N3CC[C@@H](C)C3)cc2)Oc2ccc(O)cc21 (stereo partly specified)	
0.2		0.2	CC1=C(c2cccc(O)c2)C(c2ccc(OC[C@@H](C)N3CC[C@H](C)C3)cc2)Oc2ccc(O)cc21 (stereo partly specified)	
0.1		0.1	CC1=C(c2cccc(O)c2)[C@H](c2ccc(OC[C@H](C)N3CC[C@@H](C)C3)cc2)Oc2ccc(O)cc21	IC50 [26]: 2.8 nM

SMILES	IC50 [1] [nM]	AUC [3] [ng·h/mL]	IC50 [2] [nM]	further results
CC1=C(c2ccc(C#N)cc2)C(c2ccc(OC[C@H](C)N3CC[C@@H](C)C3)cc2)Oc2ccc(O)cc21 (stereo partly specified)	10	2000		IC50 ([2]; mcf7): 1.5 nM

— ChEMBL document CHEMBL4145684 (J Med Chem, 2018)
